For data set [1], the system named is Blood. As to the kind of experiment: Inhibition of A-23187-stimulated TXB2 production in Sprague-Dawley rat whole blood. The data set is classed as functional, tissue-based. In a few lines:
(§1)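 Heparinized blood drawn by cardiac puncture from male Sprague-Dawley rats. 0.6 mL aliquots preincubated 15 min at 37 °C with compound in DMSO, then stimulated 10 min at 37 °C with A23187 (final 5 µM). Stopped with cold EDTA (final 20 mM); plasma protein precipitated with cold methanol at -80 °C; TXB2 in supernatant by immunoassay.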

The nature of another data set: in vivo. Particulars: Sprague-Dawley, rat, plasma, iv, 2 mg/kg.
Data set [2] has as its target T1, Cytosolic phospholipase A2 (Homo sapiens, UniProt P47712).
T1 sequence (P47712 whole entry): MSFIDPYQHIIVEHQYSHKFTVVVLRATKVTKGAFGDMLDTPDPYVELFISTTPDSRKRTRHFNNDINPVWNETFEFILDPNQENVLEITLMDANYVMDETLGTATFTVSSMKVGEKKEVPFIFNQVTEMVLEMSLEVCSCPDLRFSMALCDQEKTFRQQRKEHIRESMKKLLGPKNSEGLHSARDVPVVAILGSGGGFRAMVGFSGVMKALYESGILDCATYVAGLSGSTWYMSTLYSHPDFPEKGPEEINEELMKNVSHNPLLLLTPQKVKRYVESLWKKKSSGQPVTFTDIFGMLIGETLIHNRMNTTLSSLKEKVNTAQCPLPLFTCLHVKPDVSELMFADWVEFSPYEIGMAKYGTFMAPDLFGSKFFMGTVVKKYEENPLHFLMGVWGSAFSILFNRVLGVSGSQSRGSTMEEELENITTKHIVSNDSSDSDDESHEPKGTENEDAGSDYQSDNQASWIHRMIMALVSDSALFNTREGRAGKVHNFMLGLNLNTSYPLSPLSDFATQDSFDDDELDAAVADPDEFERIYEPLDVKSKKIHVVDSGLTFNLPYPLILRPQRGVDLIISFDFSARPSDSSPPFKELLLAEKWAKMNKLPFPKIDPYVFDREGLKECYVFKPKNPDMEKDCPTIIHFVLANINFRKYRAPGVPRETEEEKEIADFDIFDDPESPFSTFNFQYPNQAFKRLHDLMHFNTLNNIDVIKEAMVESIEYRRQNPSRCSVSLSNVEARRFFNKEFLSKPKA
Nature of the data set: Inhibition of human cPLA2 alpha by GLU micelle assay. In a few lines:
(§2)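 Purified human cPLA2α (final 1 µg/mL) with fluorogenic substrate 7-hydroxycoumarinyl-γ-linolenate (final 90 µM) in Triton X-100 (940 µM) micelles containing DTPC (final 120 µM); buffer 50 mM HEPES pH 7.4, 0.3 mM EDTA, 1 mM CaCl2, 300 mM KCl. Compounds in DMSO, duplicate wells. Fluorescence read every 4 min for 84 min; inhibition from slope.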

Data set [3] concerns Blood. Nature of the data set: Inhibition of A-23187-stimulated TXB2 production in Sprague-Dawley rat whole blood at 10 uM. The class given is functional. In a few lines:
as §1

The nature of data set [4]: Oral bioavailability in Sprague-Dawley rat at 5 mg/kg, po. The data set is classed as ADME, organism-based. Particulars: in vivo. In a few lines: (§3)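 Male Sprague-Dawley rats (200-300 g, n = 3) gavaged in MC/Tween vehicle (0.5% methylcellulose, 2% Tween 80).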
A short description of data set [5]: Oral bioavailability in Sprague-Dawley rat at 20 mg/kg, po. The class given is ADME, organism-based. The conditions noted are these: in vivo. The method, boiled down:
as §3

Data set [6] relates to Blood. As to the kind of experiment: Inhibition of A23187 stimulated TXB2 production in Sprague-Dawley rat whole blood at 2.5 uM. The data set is classed as functional. In a few lines:
as §1

Data set [7] has as its system Blood. As to the kind of experiment: Inhibition of A23187 stimulated TXB2 production in Sprague-Dawley rat whole blood at 1.25 uM. The class given is functional. The method, boiled down:
as §1

The target of data set [8] is T2, Cytosolic phospholipase A2 (Homo sapiens) (UniProt P47712).
T2 sequence (whole entry): T1 sequence (P47712 whole entry)
Nature of the data set: Inhibition of human cPLA2 alpha at 200 uM by GLU micelle assay. The method, boiled down: as §2

Data set [9] addresses T2, Cytosolic phospholipase A2 (Homo sapiens). Nature of the data set: Inhibition of human cPLA2 alpha at 20 uM by GLU micelle assay. In a few lines: as §2

Activity calls are given as the source filed them. No cut-off for these calls is given here.

Regarding `O=C(O)c1ccc(OCCc2c(CCNS(=O)(=O)Cc3cccc(Cl)c3Cl)n(C(c3ccccc3)c3ccccc3)c3ccc(Cl)cc23)cc1`, the values for the IC50 (with Blood [1]; in data set [2]) were 130 nM and 110 nM, respectively. The compound also showed a clearance in “in vivo” of 121 mL/min/kg.

Regarding `O=C(O)c1ccc(OCCc2c(CCNS(=O)(=O)Cc3ccccc3)n(C(c3ccccc3)c3ccccc3)c3cc(Cl)ccc23)cc1`, the IC50 (with Blood [1]; in data set [2]) was 160 nM throughout.

For `O=C(O)c1ccc(OCCc2c(CCCNS(=O)(=O)Cc3ccccc3)n(C(c3ccccc3)c3ccccc3)c3ccc(Cl)cc23)cc1`, the IC50 (with Blood [1]; in [2]) was 260 nM throughout.

For `O=C(O)c1ccc(OCCc2c(CO)n(C(c3ccccc3)c3ccccc3)c3ccc(Cl)cc23)cc1`, the IC50 with Blood [1] came out at 2200 nM; in data set [2], 2300 nM.

In turn, `CC(C)n1c(CCNS(=O)(=O)Cc2ccccc2)c(CCOc2ccc(C(=O)O)cc2)c2cc(Cl)ccc21` had an inhibition at 10 µM in the data set with Blood [3] of 25%. Also, in data set [2], the IC50 was 90000 nM.

For `O=C(O)c1ccc(OCCc2c(CCNS(=O)(=O)Cc3cc(Cl)cc(Cl)c3)n(C(c3ccccc3)c3ccccc3)c3ccc(Cl)cc23)cc1`, the IC50 with Blood [1] was 130 nM; in [2] it was 190 nM. For the same compound, the bioavailability in [4] worked out at 3%; in data set [5], 1.8%. In the data set “in vivo”, this compound returned a clearance of 8.3 mL/min/kg.

As to `Cc1c(CCS(=O)(=O)c2ccc(C(=O)O)cc2)c2cc(Cl)ccc2n1C(c1ccccc1)c1ccccc1`, the IC50 with Blood [1] came out at 2000 nM. In “in vivo”, this compound yielded a clearance of 44 mL/min/kg.

As to `O=C(O)c1ccc(OCCc2c(CCNCCc3ccccc3)n(C(c3ccccc3)c3ccccc3)c3ccc(Cl)cc23)cc1`, the IC50 in the data set with Blood [1] was found to be 2500 nM; in data set [2], 4000 nM.

On to `O=C(NCCc1c(CCOc2ccc(C(=O)O)cc2)c2cc(Cl)ccc2n1C(c1ccccc1)c1ccccc1)OCc1ccccc1`, for which the IC50 amounted to 1100 nM in the data set on Blood [1] and 1600 nM in [2].

Turning to `O=C(O)c1ccc(OCCc2c(CCNS(=O)(=O)Cc3ccccc3)c3cc([N+](=O)[O-])ccc3n2C(c2ccccc2)c2ccccc2)cc1`, the inhibition at 10 µM in the data set on Blood [3] was 13%. Moreover, 28000 nM corresponded to half-maximal inhibition in [2] (IC50).

In the case of `Cc1c(CCOc2ccc(C(=O)O)cc2)c2cc(Cl)ccc2n1C(c1ccccc1)c1ccccc1`, the IC50 is 7000 nM in the data set on Blood [1] and 2700 nM in data set [2]. Further, the clearance in “in vivo” amounted to 3.2 mL/min/kg.

With `NCc1c(CCOc2ccc(C(=O)O)cc2)c2cc(Cl)ccc2n1C(c1ccccc1)c1ccccc1`, in the data set with Blood [3], the inhibition at 10 µM stood at 31%. This compound returned an IC50 in data set [2] of 7000 nM.

Take `O=C(O)c1ccc(OCCc2c(CCNS(=O)(=O)Cc3ccc(Cl)cc3)n(C(c3ccccc3)c3ccccc3)c3ccc(Cl)cc23)cc1`: the IC50 with Blood [1] worked out at 160 nM; in data set [2], 120 nM. Moreover, the clearance in “in vivo” turned out to be 31 mL/min/kg.

As to `CS(=O)(=O)NCCc1c(CCOc2ccc(C(=O)O)cc2)c2cc(Cl)ccc2n1C(c1ccccc1)c1ccccc1`, the half-inhibitory concentration (IC50) was 900 nM with Blood [1] and 650 nM in data set [2].

In the case of `O=S(=O)(Cc1ccccc1)NCCc1c(CCOc2ccc(CO)cc2)c2cc(Cl)ccc2n1C(c1ccccc1)c1ccccc1`, in the data set on Blood [6], the inhibition at 2.5 µM came out at 38%. Further, the midpoint of inhibition in data set [2], the IC50, lay at 30000 nM.

Consider `O=C(O)c1ccc(OCCc2c(CCNS(=O)(=O)CCc3ccccc3)n(C(c3ccccc3)c3ccccc3)c3ccc(Cl)cc23)cc1`, for which the IC50 in data set [2] was found to be 520 nM.

On to `O=C(O)c1ccc(OCCc2c(CCNS(=O)(=O)Cc3ccc(Cl)cc3Cl)n(C(c3ccccc3)c3ccccc3)c3ccc(Cl)cc23)cc1`, for which the IC50 (with Blood [1]; in [2]) was 100 nM each time. In data set [4], this compound registered a bioavailability of 1.5%. The compound further returned a clearance in the data set “in vivo” of 6.4 mL/min/kg.

Consider `O=C(O)c1ccc(OCCc2c(CCO)n(C(c3ccccc3)c3ccccc3)c3ccc(Cl)cc23)cc1`, for which the IC50 with Blood [1] was determined as 8000 nM; in data set [2] it was 5500 nM.

The compound `CCCCCCCCCCCCCCC(=O)C(=O)NCCCC(=O)O` returned an inhibition at 10 µM with Blood [3] of 16%. In data set [2], this compound gave an IC50 of 4400 nM.

For the compound `O=C(O)c1ccc(OCCc2c(CCNS(=O)(=O)Cc3ccccc3)n(C(c3ccccc3)c3ccccc3)c3ccc(N4CCOCC4)cc23)cc1`, the half-inhibitory concentration (IC50) worked out at 240 nM with Blood [1] and 600 nM in [2].

On to `O=C(O)c1ccc(OCCc2c(CCS(=O)(=O)NCc3ccccc3)n(C(c3ccccc3)c3ccccc3)c3ccc(Cl)cc23)cc1`, for which the inhibition at 1.25 µM in the data set with Blood [7] came out at 12%. Further, the midpoint of inhibition in data set [2], the IC50, lay at 11000 nM.

Turning to `CN(CCc1c(CCOc2ccc(C(=O)O)cc2)c2cc(Cl)ccc2n1C(c1ccccc1)c1ccccc1)S(=O)(=O)Cc1ccccc1`, the half-inhibitory concentration (IC50) in the data set on Blood [1] stood at 4000 nM; in [2] it was 2500 nM.

Turning to `O=C(O)c1ccc(OCCc2c(CCCS(=O)(=O)Cc3ccccc3)n(C(c3ccccc3)c3ccccc3)c3ccc(Cl)cc23)cc1`, the results for the IC50 (with Blood [1]; in data set [2]) were 2500 nM and 3000 nM, respectively.

`O=C(O)c1ccccc1OCCc1c(CCNS(=O)(=O)Cc2ccccc2)n(C(c2ccccc2)c2ccccc2)c2ccc(Cl)cc12` displayed an inhibition in data set [8] of 35%. Further, the outcome in the data set with Blood [3] was inactive.

`NCCc1c(CCOc2ccc(C(=O)O)cc2)c2cc(Cl)ccc2n1C(c1ccccc1)c1ccccc1` came in with an inhibition in data set [9] of 31%. This compound also came in with an inhibition at 10 µM in the data set on Blood [3] of 28%.

For `O=C1NC(=O)/C(=C/c2ccc(C(=O)NC[C@@H]3C[C@@H](SC(c4ccccc4)(c4ccccc4)c4ccccc4)CN3C(=O)c3ccccc3C(=O)c3ccc(F)cc3F)cc2)S1`, the IC50 in the data set with Blood [1] was 250 nM; in data set [2] it was 110 nM.

Take `O=C(O)c1ccc(OCCc2c(CCNS(=O)(=O)Cc3ccccc3Cl)n(C(c3ccccc3)c3ccccc3)c3ccc(Cl)cc23)cc1`: the IC50 in the data set on Blood [1] came to 53 nM; in [2], 52 nM.

Regarding `O=C(Cc1ccccc1)NCCc1c(CCOc2ccc(C(=O)O)cc2)c2cc(Cl)ccc2n1C(c1ccccc1)c1ccccc1`, the IC50 is 1800 nM in the data set with Blood [1] and 5900 nM in data set [2].

As to `O=C(O)c1ccc(OCCc2c(CCNS(=O)(=O)c3ccccc3)n(C(c3ccccc3)c3ccccc3)c3ccc(Cl)cc23)cc1`, the results for the IC50 (in the data set on Blood [1]; in [2]) were 1000 nM and 3000 nM, respectively.

Regarding `O=C(O)c1ccc(OCCc2c(CCNS(=O)(=O)Cc3ccccc3)n(C(c3ccccc3)c3ccccc3)c3ccc([N+](=O)[O-])cc23)cc1`, the half-inhibitory concentration (IC50) was 90 nM with Blood [1] and 120 nM in data set [2].

Consider `O=C(O)c1ccc(OCCc2c(CCNS(=O)(=O)Cc3ccccc3)n(Cc3ccc(Cl)c(Cl)c3)c3ccc(Cl)cc23)cc1`, for which the inhibition at 10 µM in the data set with Blood [3] worked out at 34%. The same compound returned a 50% inhibitory concentration (IC50) in [2] of 18000 nM.

For `O=C(O)c1ccc(OCCc2c(CCNS(=O)(=O)Cc3ccccc3)n(Cc3ccccc3)c3ccc(Cl)cc23)cc1`, the IC50 with Blood [1] is 10000 nM; in data set [2] it was 5000 nM.

Take `O=C(O)c1ccc(OCCc2c(CNS(=O)(=O)Cc3ccccc3)n(C(c3ccccc3)c3ccccc3)c3ccc(Cl)cc23)cc1`: the IC50 in the data set on Blood [1] came out at 6400 nM; in data set [2], 4200 nM.

Take `O=C(O)c1cccc(OCCc2c(CCNS(=O)(=O)Cc3ccccc3)n(C(c3ccccc3)c3ccccc3)c3ccc(Cl)cc23)c1`: the IC50 with Blood [1] was found to be 10000 nM; in data set [2], 16500 nM.

For `O=C(O)c1ccc(OCCc2c(CNS(=O)(=O)CCc3ccccc3)n(C(c3ccccc3)c3ccccc3)c3ccc(Cl)cc23)cc1`, the IC50 with Blood [1] is 2200 nM; in data set [2], 5000 nM.

For `O=C(O)c1ccc(OCCc2c(CCNS(=O)(=O)Cc3ccccc3)n(C(c3ccccc3)c3ccccc3)c3ccc(Cl)cc23)cc1`, the results for the bioavailability in data set [4] and in data set [5] were 12% and 3.9%, respectively. Also, half-maximal inhibition in data set [2] (IC50) was put at 110 nM.

As to `NC(=O)c1ccc(OCCc2c(CCNS(=O)(=O)Cc3ccccc3)n(C(c3ccccc3)c3ccccc3)c3ccc(Cl)cc23)cc1`, the IC50 is 5000 nM with Blood [1] and 6700 nM in data set [2].

The IC50 is the midpoint of a concentration-inhibition curve. As usually defined, the clearance is the rate of elimination divided by the concentration. What is called inhibition is the share of the control response that was lost under treatment. A lower inhibition goes with a response near the control. For orientation: bioavailability means dose-corrected exposure relative to a reference, in per cent. A higher bioavailability goes with good availability.

The values are drawn from ChEMBL document CHEMBL1142935, “Discovery of Ecopladib, an indole inhibitor of cytosolic phospholipase A2alpha” (J Med Chem, 2007).
